The target in series [1] is T1, Cannabinoid receptor 1 (Homo sapiens, UniProt P21554). As to the kind of experiment: Agonist activity at human cannabinoid CB1 receptor expressed in CHO cells after 5 hrs by luciferase reporter gene assay. The series is classed as functional, cell-based. The procedure, abridged:
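Functional agonism was tested in CHO cells doubly transfected with human CB1 and a luciferase reporter gene. Potency is reported as pEC50, the mean of three experiments.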

A short description of series [2]: Aqueous solubility of the compound at citrate buffer of pH 4.9. The class given is physicochemical. The procedure, abridged:
(§1)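 MSF solubility of the HCl salt was measured in citrate buffer (nominal pH 5) and in PBS (nominal pH 7.4). The final pH of each solution was recorded and reported alongside the solubility in mg/L.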

Series [3] can be described thus: Aqueous solubility of the compound at phosphate buffer solution of pH 7. The class given is physicochemical. In a few lines: as §1
Series [4] concerns the target T1, Cannabinoid receptor 1. As to the kind of experiment: Displacement of [3H]CP-55940 from human cannabinoid CB1 receptor expressed in insect Sf9 cells. In a few lines:
(§2)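 Affinity at CB1 and CB2 came from radioligand competition binding with [3H]CP 55,940 and is reported as pKi.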

In series [5] the target is Cannabinoid receptor 2 (Homo sapiens, UniProt P34972). As to the kind of experiment: Displacement of [3H]CP-55940 from human cannabinoid CB2 receptor expressed in insect Sf9 cells. The procedure, abridged: as §2
Cannabinoid receptor 2, sequence (P34972 whole entry): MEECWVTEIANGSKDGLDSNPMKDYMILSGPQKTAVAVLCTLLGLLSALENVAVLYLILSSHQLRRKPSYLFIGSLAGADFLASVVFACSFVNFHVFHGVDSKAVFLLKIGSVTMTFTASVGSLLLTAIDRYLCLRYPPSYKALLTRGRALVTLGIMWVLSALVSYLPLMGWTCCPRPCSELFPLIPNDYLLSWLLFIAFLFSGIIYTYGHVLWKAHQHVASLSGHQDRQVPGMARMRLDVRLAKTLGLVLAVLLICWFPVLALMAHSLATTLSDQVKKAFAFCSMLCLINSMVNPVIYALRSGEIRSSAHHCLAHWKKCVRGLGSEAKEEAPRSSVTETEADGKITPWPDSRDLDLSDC
A short description of series [6]: Aqueous solubility of the compound at phosphate buffer solution of pH 6.7. The class given is physicochemical.
The nature of series [7]: Aqueous solubility of the compound at citrate buffer of pH 5. The series is classed as physicochemical.
Series [8] can be described thus: Intrinsic clearance in mouse liver microsomes. The class given is ADME, Microsome. For orientation: Microsomes from liver hold many membrane-bound enzymes, among them those of drug oxidation.
The nature of series [9]: Cmax in ICR mouse plasma at 0.5 umol/kg, iv after 0.05 hrs. The class given is ADME, organism-based. Details: dose 0.5 umol/kg, route intravenous. The procedure, abridged: (§3)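 ICR mice received a single iv dose in saline vehicle. Brain and plasma levels were measured with terminal sampling under CO2. Plasma Cmax was taken at t = 0.05 h. Brain exposure was given as Cmax, tmax and AUC over 0–1 h, plus a brain:plasma Cmax ratio from the same study.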

A short description of series [10]: AUC in ICR mouse plasma at 0.5 umol/kg, iv. The series is classed as ADME. In a few lines:
as §3

The nature of series [11]: Clearance in ICR mouse at 0.5 umol/kg, iv. The class given is ADME, organism-based. The conditions noted are these: in vivo. In a few lines:
as §3

The nature of series [12]: Elimination half life in ICR mouse at 0.5 umol/kg, iv. The class given is ADME, organism-based. The conditions noted are these: in vivo, read-out: beta t1/2 (converted). The procedure, abridged: as §3
Series [13] in a line: Volume of distribution at steady state in ICR mouse at 0.5 umol/kg, iv. The series is classed as ADME, organism-based. To be noted: in vivo, read-out: Vdss. The procedure, abridged: as §3
Series [14] in a line: Cmax in ICR mouse brain at 0.5 umol/kg, iv. The series is classed as ADME, organism-based. Details: dose 0.5 umol/kg, route intravenous. The procedure, abridged:
as §3

Series [15] can be described thus: Tmax in ICR mouse brain at 0.5 umol/kg, iv. The class given is ADME, organism-based. The procedure, abridged:
as §3

The subject of series [16] is Brain. The series is described as follows: AUC (0 to 1 hr) in ICR mouse brain at 0.5 umol/kg, iv. The class given is ADME, organism-based. Details: dose 0.5 umol/kg, time < 1 hr, route intravenous. The conditions noted are these: in vivo. The procedure, abridged: as §3
A short description of series [17]: Ratio of Cmax in brain to plasma in ICR mouse brain at 0.5 umol/kg, iv. The class given is ADME. To be noted: brain and plasma. The procedure, abridged: as §3
The test system of series [18] is Mus musculus. As to the kind of experiment: Antinociceptive activity against Freund's complete adjuvant-induced […] pain in iv dosed mouse assessed as increase in tail flick latency by tail flick test. The series is classed as functional. (In general: Hot-plate and tail-flick tests time the reaction to a heat stimulus.)

SMILES strings stand for the structures. pEC50, pKi: −log10 of the molar value. In brackets after ≈: the same amount, converted by molar mass.

The pEC50 is the EC50 on a negative log10 scale, so that one unit is a factor of ten. Lower therefore signals a large EC50. In general, solubility refers to how much of the substance goes into solution per volume. Higher therefore signals a readily soluble substance. Usually pKi stands for the negative decadic logarithm of the Ki, by convention in mol/L. The low end stands for a large Ki, the high end for a small Ki. The term microsomal CLint denotes the capacity of the preparation to metabolise the compound, expressed as a volume cleared per time. A high value points to rapid turnover. One may read the Cmax as the peak of the concentration-time curve. For orientation: clearance means the volume of plasma or blood freed of the substance per unit of time. Lower therefore signals a low capacity for elimination. For orientation: Tmax means the time from dosing to the highest level. As usually defined, the Kp is tissue or fluid exposure divided by exposure in the circulation. The term ED50 denotes the dose at which the effect has come halfway, by size or by number of responders.

T1 sequence (P21554 whole entry): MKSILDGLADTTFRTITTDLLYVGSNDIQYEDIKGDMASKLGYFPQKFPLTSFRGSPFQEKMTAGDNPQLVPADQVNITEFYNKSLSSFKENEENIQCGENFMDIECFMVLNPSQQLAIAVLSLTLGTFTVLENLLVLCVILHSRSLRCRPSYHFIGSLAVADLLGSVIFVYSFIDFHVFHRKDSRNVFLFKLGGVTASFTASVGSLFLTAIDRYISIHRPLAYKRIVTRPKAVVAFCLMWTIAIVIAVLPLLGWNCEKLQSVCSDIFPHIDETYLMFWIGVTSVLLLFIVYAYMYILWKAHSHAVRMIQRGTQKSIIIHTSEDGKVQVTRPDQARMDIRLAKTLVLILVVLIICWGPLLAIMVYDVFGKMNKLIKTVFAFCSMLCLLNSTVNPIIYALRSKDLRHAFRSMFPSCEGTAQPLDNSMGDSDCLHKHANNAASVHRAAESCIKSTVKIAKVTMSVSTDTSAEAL

`CCN1CCN(C(=O)c2cn3c4c(cccc24)OCC3C2CCCCC2)CC1` (configuration not stated) showed a pEC50 in series [1] of 7.50.

Consider `CCN1CCN(C(=O)c2cn3c4c(cccc24)CCC3C2CCCCC2)CC1` (configuration not stated), for which the pEC50 in [1] was 7.60. Also, the values for the solubility in series [2] and in [3] were 3510 µg/mL (≈ 9250 µM) and 114 µg/mL (≈ 300 µM), respectively.

With `CCN1CCN(C(=O)c2cn3c4c(cccc24)OC[C@H]3C2CCCCC2)CC1`, the pKi in series [4] is 7.90; in series [5], 8.40.

For `CCN1CCN(C(=O)c2cn3c4c(cccc24)OC[C@@H]3C2CCCCC2)CC1`, the negative-log EC50 (pEC50) in series [1] is below 5.00. Further, the solubility in [2] was above 4000 µg/mL; in [3] it was 308 µg/mL (≈ 807 µM).

As to `CCN1CCN(C(=O)c2cn(CC3CCCCC3)c3c(OC)cccc23)CC1`, the solubility was determined as 216 µg/mL (≈ 563 µM) in series [6] and 3400 µg/mL (≈ 8860 µM) in series [7]. Moreover, the pEC50 in [1] is 6.80.

Compound `O=C(c1cn2c3c(cccc13)OC[C@H]2C1CCCCC1)N1CCNCC1` gave a pEC50 in [1] of 5.40.

With `C[C@@H]1CN(C(=O)c2cn3c4c(cccc24)OC[C@H]3C2CCCCC2)C[C@H](C)N1`, in [1], the pEC50 is 6.90.

`CCN1[C@H](C)CN(C(=O)c2cn(CC3CCCCC3)c3c(OC)cccc23)C[C@@H]1C`: in series [1], the pEC50 was 8.00.

Take `COc1cccc2c(C(=O)N3C[C@@H](C)N(C)[C@@H](C)C3)cn(CC3CCCCC3)c12`: the negative logarithm of the EC50 (pEC50) in series [1] was 7.60. Compared with the last compound, the pEC50 is 0.40 log units lower.

`C[C@H]1CN(C(=O)c2cn3c4c(cccc24)OC[C@H]3C2CCCCC2)CCN1C` returned a microsomal CLint in series [8] above 180 µL/min/mg. The Cmax turned out to be 51.5 ng/mL in series [9] and 76.2 ng/g in [14]. Moreover, the AUC in [10] was 23.7 ng·h/mL; in series [16], 44.6 ng·h/g. The clearance in [11] was found to be 134 mL/min/kg. The half-life in [12] was 13.8 min. Also, in series [13], the Vd worked out at 2.6 L/kg. For the same compound, the time to peak (Tmax) in [15] came to 10.2 min. The Kp in series [17] came out at 1.48. The ED50 in [18] is 0.19 µmol/kg. The values for the pKi in [4] and in series [5] were 8.70 and 9.40, respectively.

The compound `C[C@H]1CN(C(=O)c2cn3c4c(cccc24)OC[C@H]3C2CCCCC2)CCN1` showed a pEC50 in series [1] of 6.30.

Take `C[C@@H]1CN(C)C[C@H](C)N1C(=O)c1cn2c3c(cccc13)OC[C@H]2C1CCCCC1`: the pEC50 in series [1] is 7.20.

On to `C[C@@H]1CNC[C@H](C)N1C(=O)c1cn2c3c(cccc13)OC[C@H]2C1CCCCC1`, for which the pEC50 in [1] is 6.10.

The values above are taken from ChEMBL document CHEMBL1208772, “Design, synthesis, and structure-activity relationship study of conformationally constrained analogs of indole-3-carboxamides as novel CB1 cannabinoid receptor agonists” (Bioorg Med Chem Lett, 2010).
